Assay outcomes deposited in PubChem by several laboratories.
Rev-erbA mod – modulators of human Rev-erb alpha DNA binding; P20393; Rev-erbα–FITC-DNA binding, fluorescence polarization, 90 min; activity, % at 10 µM; 0.79% of 370,000 active; AID 1259318;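 active means activity above about 14%, limit read from the data; passing the limit was not always enough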;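 further: 0% = DMSO wells with 35 nM protein and 100% = DMSO wells with 750 nM protein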
NR2E3 ag-1 – activates human NR2E3 receptor | AID 602229 | inhibition of corepressor binding, % at 3.98 µM | Q9Y5X4 | 0.35% of 360,000 active | CHO-S Gal4-NCOR/VP16-NR2E3 two-hybrid, luciferase;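 active means inhibition above the mean of all tested compounds plus 3 SD, cut at about 70% in these data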;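 further: 0% = DMSO with NR2E3 transfected cells and 100% = cells lacking NR2E3 construct; higher means lower luciferase signal from less NR2E3 corepressor binding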
Target sequence (Q9Y5X4 whole entry, looked up, the tested form may be a part): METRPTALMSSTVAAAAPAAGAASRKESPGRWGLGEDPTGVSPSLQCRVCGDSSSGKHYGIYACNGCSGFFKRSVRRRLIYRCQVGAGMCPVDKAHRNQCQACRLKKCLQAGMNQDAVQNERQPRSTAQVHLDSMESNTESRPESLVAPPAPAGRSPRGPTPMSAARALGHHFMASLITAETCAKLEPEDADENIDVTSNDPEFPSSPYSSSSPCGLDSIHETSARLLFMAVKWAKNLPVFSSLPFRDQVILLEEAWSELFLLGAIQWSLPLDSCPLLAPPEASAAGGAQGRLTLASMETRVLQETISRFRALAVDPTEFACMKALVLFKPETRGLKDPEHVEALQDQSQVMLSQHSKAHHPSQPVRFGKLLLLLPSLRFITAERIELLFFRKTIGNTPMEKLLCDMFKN
Neddylation inh – blocks human cullin neddylation; P61081+Q13564; TR-FRET cullin neddylation, biochemical; calls only at 25 µM; 0.58% of 360,000 active; AID 651699; in the data active means inhibition above about 36%
NR2E3 ag-2 – agonists of human nuclear receptor NR2E3; GST-NR2E3/biotin-RetCOR TR-FRET, 1536-well; inhibition of corepressor binding, % at 4.78 µM; 0.12% of 320,000 active; AID 2300;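 active means percent inhibition above the cutoff of mean plus 3 SD of all tested compounds, set per screening campaign, cut at about 20% in these data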;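 further: 0% = DMSO wells and 100% = biotin wells as full block of FRET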
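Material: NR2E3–RetCOR corepressor complex | Quantity: 1.35 nM GST-tagged NR2E3 final | Schedule: 5 h at 4 °C | Replication: Singlicate compound wells | Reagent: RetCOR corepressor, biotinylated, 7 nM | Controls: Biotin wells as high control, 0.6% DMSO wells as low control | Signal: TR-FRET, Eu(K)-anti-GST donor, streptavidin-D2 acceptor, ex 340, em 617/671 nm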
PG9 Ab binder – binds the HIV-1 gp120 antibody PG9; TR-FRET gp120-PG9 antibody binding; inhibition, % at 6.7 µM; 0.43% of 360,000 active; AID 624416; in the data active means inhibition above about 8.5%
Rev-erbA confirm – Rev-erb alpha (human) modulation, hit confirmation; shares compounds with Rev-erbA mod; Rev-erb alpha FITC-DNA binding, fluorescence polarization, 90 min; activation, % at 25 µM; 61% of 3,000 active; AID 1259319;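 active means activation at or above a set limit, or at least 3 SD above the negative control mean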;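 further: 0% = 35 nM protein with DMSO and 100% = 750 nM protein high control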
RORg counter – RORgamma DNA-binding activity, dose-response counter-screen | shares compounds with Rev-erbA mod | purified RORgamma protein-FITC-DNA binding, fluorescence polarization | IC50, µM | 8% of 910 active;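 active means Compounds whose fitted half-maximal concentration for disrupting protein-DNA binding is below 10 micromolar; the record names Rev-erb in its text, so the target is in doubt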
Starred values were filed as active, the others as inactive; i = inactive; . = no result shown. Only some compounds are listed: those with a hit (about 2% of all), similar ones and a draw of the others.

SMILES | Rev-erbA mod | NR2E3 ag-1 | Neddylation inh | NR2E3 ag-2 | PG9 Ab binder | Rev-erbA confirm | others
O=C(Cn1c(=S)[nH]c2ccccc2c1=O)N1CCN(c2ccccc2)CC1 | 40.2* | 3.8 | i | 3.7 | -0.2 | 23.6*
CC1(C(=O)Nc2ccc3c(c2)OCCO3)CN(S(C)(=O)=O)CC(=O)N1CC(F)(F)F (stereo not given) | 2.0 | . | i | . | -1.2 | .
NC(=O)c1cn(-c2ccccc2)nc1-c1cc2ccccc2oc1=O | -1.6 | 15.7 | i | -0.6 | 0.0 | .
Cc1cc(NC(=O)CSc2nc3ccccc3c(=O)n2-c2ccccc2)no1 | 27.0* | -0.7 | i | -0.7 | 0.6 | 6.3
CN1OC[C@@H]2CN(S(=O)(=O)c3cccc4ccccc34)[C@H](c3ccc(-c4ccccc4)cc3)C[C@@H]21 | 5.0 | 25.9 | i | . | -0.8 | .
CCCn1c(NC(=O)c2ccc(F)cc2)nc2ccccc21 | 25.8* | -14.8 | i | 1.6 | 2.6 | -0.1
O=C(CSc1nnc(-c2ccco2)n1-c1ccc(Cl)cc1)Nc1ccc(S(=O)(=O)Nc2nccs2)cc1 | 0.0 | . | . | . | . | .
COC(=O)[C@]12C[C@H](CC(=O)N3CCCCC3)C(=O)N(Cc3ccccc3)C1=C[C@H](C(C)C)O[C@@H]2C1CC1 | -0.1 | . | . | . | 0.0 | .
CNC(=O)COc1ccccc1C(=O)Nc1ccc2c(c1)oc1ccccc12 | 58.2* | 1.5 | i | -0.8 | 1.0 | 78.8* | RORg counter=i
CO/N=C(\C(=O)N[C@@H]1C(=O)N2C(C(=O)OCOC(=O)C(C)(C)C)=C(C)CS[C@H]12)c1csc(N)n1 | 5.2 | . | . | . | . | .
CCn1cc(C(=O)N2CCN(Cc3ccc(C)cc3)CC2)c(=O)c2ccc(C)nc21 | -4.4 | . | . | . | . | .
Clc1cccc2sc(-c3nnc(-c4ccccc4)o3)c(Cl)c12 | 37.9* | -41.9 | i | 0.9 | 1.0 | 31.0*
CCCN1C(=O)/C(=C\C=C2\N(CC)c3ccccc3C2(C)C)SC1=S | 61.7* | 2.2 | i | . | -0.1 | 2.2
C[C@H](CCCCC1(C)OCCO1)CCC(=O)N(c1ccccc1)c1ccccc1 | 4.2 | . | . | . | . | .
COc1ccc2c(c1)c(/C=C/c1cc[n+](C)cc1)cn2C | 100.3* | -8.1 | i | -12.1 | -21.8 | 78.6* | RORg counter=>40
O=C(NN=Cc1ccccc1Cl)C(=O)Nc1cccc(C(F)(F)F)c1 | 2.6 | . | . | . | -0.6 | .
COCCCn1c(C(=O)NCCC2=CCCCC2)cc2c(=O)n3cccc(C)c3nc21 | 62.3* | -15.6 | i | -1.4 | 1.0 | 39.9* | RORg counter=>40
Cc1oc2c(cc(NS(=O)(=O)c3cccs3)c3ccccc32)c1C(=O)OC(C)C | 50.4* | 5.5 | i | 1.4 | -3.0 | 71.5*
Cn1c(SCC(=O)Nc2cccc(F)c2)nnc1-c1cc2ccccc2o1 | 75.3* | -15.0 | i | -64.2 | 2.1 | 102.3* | RORg counter=>40
COc1cc2c(c(OC)c1OC)[C@@]1(c3ccccc3)CCCCC[C@H]1[C@@H]2NC(=O)C(F)(F)F | 13.1* | . | . | . | -2.4 | 5.7
CCN(c1ccccc1C)S(=O)(=O)c1cc2c3c(c1)CCC(=O)N3CCC2 | 27.6* | -18.6 | i | 2.4 | -1.6 | 41.2* | RORg counter=>40
S=C(Nc1ccc(Cl)cc1)OC1CCC12CCC(c1ccccc1)CC2 (stereo not given) | -0.9 | . | . | . | . | .
COc1ccccc1Oc1ccc2c(c1)C(=O)N(c1ccc(C)cc1)C2=O | 28.4* | -49.6 | i | -0.7 | 0.7 | 30.7*
COc1ccc(-c2cc(C(=O)N3CCCC3)c3ccccc3n2)cc1OC | -2.2 | 26.9 | i | 0.6 | 0.1 | .
Cc1ccc(/C=C/c2ccc(N(C)C)cc2)[n+](C)c1 | 37.2* | -14.4 | i | -11.1 | -19.5 | 50.1* | RORg counter=i
CCOC(=O)c1cc(-c2ccccc2)sc1NC(=O)CN1C(=O)NC(CC)(c2ccccc2)C1=O (stereo not given) | 46.6* | -18.5 | i | 3.9 | 6.7 | 30.6*
C#CCSC1=C(C#N)C(c2cccs2)C(C(=O)OCC)=C(C)N1 (stereo not given) | 5.9 | -9.9 | i | -0.1 | -0.9 | .
